We go through 36 sequences from the EternaBench riboswitch data.

This series deals with MS2 coat protein. The series is described as follows: apparent Kd, MS2 coat protein; higher = weaker binding; RNA-MaP array; FMN 200 µM where present. A digest of the protocol: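 Apparent Kd: the median of filtered binding-curve fits from single clusters. Designs were transcribed on Illumina sequencing-chip clusters by stalled E. coli RNA polymerase and titrated with SNAP-549-labelled MS2 coat protein from 0.7 or 1.5 nM, doubling to 3 µM, in 100 mM Tris-HCl pH 7.5, 80 mM KCl, 4 mM MgCl2, BSA, DTT, yeast tRNA and Tween-20. Each series ran without and then with constant ligand, and green signal was normalised to red-channel RNA signal and control-cluster median Fmax.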

[1] abbreviates: designed as: OFF switch for flavin mononucleotide, no ligand.
Setting [2] is: ligand present: flavin mononucleotide, designed as: OFF switch for flavin mononucleotide.
Where [3] appears, read: designed as: ON switch for flavin mononucleotide, no ligand.
[4] abbreviates: ligand present: flavin mononucleotide, designed as: ON switch for flavin mononucleotide.

In the case of “AUGUUACAUGAGGAUCACCCAUGUGAGGAUAUGUGUAUCCCUAAAAAAGUGUGGGACCACAGAAGGUACUUGGA”, the “apparent Kd” value reads like this: under setting [1], 51.5 nM; under setting [2], 50.4 nM.

Turning to “UUUGGGUGGCUGGAGGAUAUCCUUGUUGUUACAUGAGGAUCACCCAUGUGCCGCGCGGUUCGCGAGGAGAAGGCUGGCGGCCGUU”, the “apparent Kd” value by setting is: under setting [3], 331 nM; under setting [4], 61.3 nM.

As for “CGCAAGUCAGGAUAUUCGACUGGUCCAUCUGUGGAUCAGUAGGAGAAGGGACAUGAGGAUCACCCAUGUUUGUU”, the “apparent Kd” value came out at 30.7 nM under setting [1] and 46.9 nM under setting [2].

“UAUAAUUAGUAGAAGGACGGUGAGUAAGAGGUCGUAGGAUAUACAACUGACAUGAGGAUCACCCAUGUGUGUAUGUUGGGAAGG”: the “apparent Kd” value was 11.1 nM under setting [1] and 9.9 nM under setting [2].

Regarding “GGAGCACACAUUAACAUGAGGAUCACCCAUGUCAAAGGACAUGAGGAUAUGGAUCCGAAAAGGAUCCAGAAGGCAUGGUGCUCC”, the “apparent Kd” value reads like this: under setting [3], 173 nM; under setting [4], 11.1 nM.

As to “UAUUAAUAAUAAGGAUAUACGUCACUGCUUCGGCAGUGUGGUAAGAUCACAUGAGGAUCACCCAUGUAGAAGGAAUAUAAAAUU”, the “apparent Kd” value under setting [1] is 11.2 nM and the “apparent Kd” value under setting [2] came out at 9.26 nM.

As to “AUUAGCUCGUCAGGAUAUACGUCACUGCGUCAGCAGUGUGGUAAGAUCACAUGAGGAUCACCCAUGUAGAAGGGACGAGCUGAU”, the “apparent Kd” value is, setting by setting: under setting [1], 13 nM; under setting [2], 289 nM.

For “UUUGGGUGGCUGGAGGAUAUUCGAGUGGUAACAUGAGGAUCACCCAUGUGUCGCGCGGUACACGAGGAGAAGGCUGGCGGCCGUU”, the “apparent Kd” value is 56.5 nM under setting [3] and 18.9 nM under setting [4].

For the sequence “GGCGAACAUGAGGAUCACCCAUGUCAGGAUAUCUCUCGCGUUGAAUUGAGGGUGUGUGAGAGAAGGGAUAUGUA”, the “apparent Kd” value under setting [1] is 49.7 nM and the “apparent Kd” value under setting [2] is 49.9 nM.

“GUCGAUGUAGGAUAUUUCCACCCGCACAUGAGGAUCACCCAUGUGACCUUUUUCCGCUGGAAAGAAGGACGCGACA”: the “apparent Kd” value was 19.8 nM under setting [1] and 28.4 nM under setting [2].

“UCCUACAUGGGAGGAUAUGGGAUGAUAACAUGAGGAUCACCCAUGUUAAAGAUGCCGAGAGGCAACUAGAAGGCCCAUGUAGGU”: the “apparent Kd” value under setting [3] was determined as 434 nM and the “apparent Kd” value under setting [4] amounted to 70.3 nM.

For “AAAAUCUAUUGAGGAUAUUCAUACACUACGUACGGAGAAGGCAAACAAUCAUGAGGACAUGAGGAUCACCCAUGUUGUGACCAU”, the “apparent Kd” value under setting [3] turned out to be 17.6 nM and the “apparent Kd” value under setting [4] was found to be 10.6 nM.

As to “AGACUGCGUAGAAUUAGCAGCUGACAGGAUAUGACAUGAGGAUCACCCAUGUGAACUACAAAGGAUCAGAAGGGUCACGACACA”, the “apparent Kd” value runs as follows: under setting [1], 18.6 nM; under setting [2], 30.3 nM.

For the sequence “CUUUCGUGAGGAUAUCAGUAGUAAUAAUAUAAAAUUACUACUGAGAAGGCACAUGAGGAUCACCCAUGUUCCUC”, the “apparent Kd” value reads like this: under setting [1], 24.5 nM; under setting [2], 114 nM.

Take “UACAUCAAUGAAGGAUAUCUAUAUCCAACAUGAGGAUCACCCAUGUUGAGGAUCACCCAUGUAAAGGAGAAGGUUAACAUAACU”: the “apparent Kd” value is, setting by setting: under setting [3], 39.4 nM; under setting [4], 34 nM.

For the sequence “AAUUCGUUCUAGAAGGUGCAUUUGUUAAACAUGCAAGGAUAUAGACAUGAGGAUCACCCAUGUCUAUGAGACAUCGGCCUCCUG”, the “apparent Kd” value was 6.72 nM under setting [1] and 11.7 nM under setting [2].

With “GGUACCCUGGUUCUUCAAAAUACAUGAGGAUCACCCAUGUACUAGGAUAUCGCGCGAACCCUCGCUGAGAAGGAGUCGAUGGGC”, the “apparent Kd” value runs as follows: under setting [1], 22 nM; under setting [2], 23.4 nM.

“ACUAGAUGAGGAUAUACACAUUUUAGUGUUCCUCUAGAUUAACAUGAGGAUCACCCAUGUAGAAGGCAUCAUUA”: the “apparent Kd” value runs as follows: under setting [1], 59.7 nM; under setting [2], 218 nM.

Turning to “ACGUAUCAUGUAGGAUAUGACCCAGGAAACUGGUCAGAAGGACAUGAGGAUCACCCAUGUAGAGUAUGUUAGGAUGACGUAUGC”, the “apparent Kd” value under setting [1] stood at 138 nM and the “apparent Kd” value under setting [2] is 188 nM.

For “UUUUGUUUACAAGGAUAUCAAUUAUUUAUACUUCCUACAUGAGGAUCACCCAUGUUUUUAUAUUUUGAGAAGGUGUAAUGUCGG”, the “apparent Kd” value by setting is: under setting [3], 40.4 nM; under setting [4], 39 nM.

For “GCGGUAUUGUAAGGAUAUACUCUGUGAUGAAGAGUAGAAGGUACUUACAUGAGGAUCACCCAUGUUUUUCGUAAAAGUUACCGC”, the “apparent Kd” value is, setting by setting: under setting [3], 16.2 nM; under setting [4], 10.6 nM.

Take “UUAAUUAUGUAAGGAUAUACAUGAGGAUUUCUCGUAGAAGGUACAUUACAUGAGGAUCACCCAUGUGGGUGUCCGUAGACGCCA”: the “apparent Kd” value amounted to 632 nM under setting [3] and 614 nM under setting [4].

Consider “GGAUACAUCGGAGGAUAUCAUGUAAAUACAUGAGGAUCACCCAUGUCGAUGGAGACAUCGGAGAUUGAGAAGGCCGAUGUACCG”, for which the “apparent Kd” value is, setting by setting: under setting [3], 164 nM; under setting [4], 8.95 nM.

On to “UGAUAGGACAGAGGAUAUACGGAUAGGAUCUACUAUCUUCCUUAAAUAACAUGAGGAUCACCCAUGUAGAAGGCUGUCCUAUCU”, for which the “apparent Kd” value under setting [1] turned out to be 18.2 nM and the “apparent Kd” value under setting [2] came out at 65.2 nM.

For the sequence “CUGUUCGGUGUAGGAUAUGCAUAUUCCCAUUAUGCAGAAGGACAUGAGGAUCACCCAUGUAUGUUAUUAUCAUGUGUUACAUGC”, the “apparent Kd” value reads like this: under setting [1], 38.2 nM; under setting [2], 90.2 nM.

“CGGGCUGCUGUGAGGAUAUGCCUGUGGGUGCGUGGGUAGAAGGCACAUGAGGAUCACCCAUGUCCUGCGGCUCG”: the “apparent Kd” value by setting is: under setting [1], 736 nM; under setting [2], 537 nM.

Regarding “ACGGCAGUCAGAGGAUAUGGUUACAUGAGGAUCACCCAUGUCAAGGGUCUAAUUAGGUAUAACUACCAGAAGGCUGAAGGCCUA”, the “apparent Kd” value by setting is: under setting [1], 64.5 nM; under setting [2], 102 nM.

Regarding “GUAGCUAUCGGAGGAUAUUUAUACCGGAAACGGACAUGAGGAUCACCCAUGUGGCGAAAGCCUUGGGAGAAGGCCGAUAGCUAC”, the “apparent Kd” value under setting [3] stood at 29.7 nM and the “apparent Kd” value under setting [4] came out at 4.23 nM.

As to “UUCCGGCGUGUAGGAUAUGGAUCCGAUUAGGAUCCAGAAGGACAUGAGGAUCACCCAUGUACAUGUAAACAGUCAUCACCGGAG”, the “apparent Kd” value is, setting by setting: under setting [1], 7.36 nM; under setting [2], 11.4 nM.

With “CGCGAACAGGCUAACAUGAGGAUCACCCAUGUGGACUCAUGGUAGGAUAUCGGGAAGGAGGAAACCGAGAAGGGCCGGUGAGCA”, the “apparent Kd” value under setting [3] is 218 nM and the “apparent Kd” value under setting [4] was 38.9 nM.

For “CCUUAGUCAGGAUAUACAUGAGGAUCACCCAUGUAAAAUUUUAAUUUAAUUUUAAGGUGUAGAAGGGACCACCC”, the “apparent Kd” value runs as follows: under setting [1], 26.3 nM; under setting [2], 22.6 nM.

Take “GAGCGAAAGCUCAAUGUCGAUAGCAGAAGGACACAUGAUAACAUGAAAACAUGAGGAUCACCCAUGUAGGAUAUGCUAUCGACU”: the “apparent Kd” value by setting is: under setting [1], 8.57 nM; under setting [2], 13.9 nM.

For the sequence “GGCGAAGAGGCUAACAUGAGGAUCACCCAUGUGGACUCAUGGUAGGAUAUGCUGUACAAAGUACAGCAGAAGGGCCGCUGAGCC”, the “apparent Kd” value came to 146 nM under setting [3] and 663 nM under setting [4].

Take “UGAUACUAAGAGAAGGUUCAAACUACAUAUUGCAUACAUGAGGAUCACCCAUGUUGGUGAAUAAGAAAGGAUAUUUUACUAUAU”: the “apparent Kd” value runs as follows: under setting [1], 48.2 nM; under setting [2], 38.2 nM.

“AUAAUGAGUCAAGGAUAUCCGAGCUGAAUGCUAGGAGAAGGUGACAUGAGGAUCACCCAUGUCUCUCCGAGCAUGGUAUUCUCA”: the “apparent Kd” value came to 28.6 nM under setting [1] and 33.6 nM under setting [2].

For the sequence “GGAUAGGACAGAGGAUAUACAGAUAGGAUCUACUAUCAAACAUUCCUGACAUGAGGAUCACCCAUGUAGAAGGCUGUCCUAUCG”, the “apparent Kd” value under setting [1] turned out to be 22.7 nM and the “apparent Kd” value under setting [2] was determined as 75.4 nM.
